Measured values published in PMC8277203 (The Journal of Clinical Endocrinology and Metabolism, 2021).

What was measured:
Type in all cases: in vivo, human
[1] = tested on: patients with postbariatric hypoglycemia (PBH); assay: Mixed-meal tolerance testing; details: for GLP-1, AUC(0–180), mean value (SD) / Glucagon, AUC(0–180), mean value (SD) / Glucose, AUC(0–180), mean value (SD) / GLP-1, fasting, mean value (SD) / GLP-1, peak, mean value (SD) / Glucagon, fasting, mean value (SD) / Glucagon, peak, mean value (SD) / Glucose, AUC(peak:nadir), mean value (SD) / Glucose, fasting, mean value (SD) / Glucose, peak, mean value (SD) / Insulin, fasting, mean value (SD) / Glucose, nadir (primary endpoint), mean value (SD) / Insulin, peak (secondary endpoint), mean value (SD): 14 days, N = 17; for GLP-1, AUC(0–180), mean value (SD) / Glucagon, AUC(0–180), mean value (SD) / Glucose, AUC(0–180), mean value (SD): 0 to 180 minutes; for Glucose, nadir (primary endpoint), mean value (SD): postprandial plasma, within 3 hours of MMTT; for Insulin, peak (secondary endpoint), mean value (SD): postprandial; for Participants requiring rescue during MMTT: vs 47% with placebo
Summary of the method: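 Crossover design: 18 female patients got SC placebo for 14 days, then the test compound at 30 mg every 12 h and 60 mg each morning for 14 days each, in random order. After an overnight fast, each period ended with a 180-min MMTT: 64 g carbohydrate drink over 10 min. Plasma glucose, insulin, C-peptide, GLP-1 and glucagon were sampled every 15 min. Rescue was IV dextrose (point-of-care glucose ≤50 mg/dL with neuroglycopenic symptoms, or ≤40 mg/dL).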

[2] = tested on: patients with postbariatric hypoglycemia (PBH); assay: Safety: treatment-emergent adverse events, laboratory and physical findings
[3] = Plasma avexitide pharmacokinetics at end of each 14-day treatment period
Summary of the method: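 Plasma for drug concentration was drawn at the end of each 14-day SC regimen (30 mg every 12 h; 60 mg each morning) on days 29 and 43. Sampling times were −90, 0, 60, 180 and 330 min […], with the trough taken immediately before the −90 min dose. C0, Cmax and AUC0-t were summarised descriptively.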

[4] = tested on: patients with postbariatric hypoglycemia (PBH); assay: Outpatient blinded continuous glucose monitoring; details: for No. events <54 mg/dL 8 AM-12 AM, mean value (SD) / No. events <54 mg/dL 12 AM-8 AM, mean value (SD): CGM, sustained at least 15 minutes, normalized to 14 days; for No. events <54 mg/dL 8 AM-12 AM, mean value (SD) / No. events <54 mg/dL 12 AM-8 AM, mean value (SD) / % Time <54 mg/dL 8 AM-12 AM, mean value (SD) / % Time >250 mg/dL 24 hours, mean value (SD): N = 17; for % Time <54 mg/dL 8 AM-12 AM, mean value (SD) / % Time >250 mg/dL 24 hours, mean value (SD): percentage of CGM values
Summary of the method: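 Blinded CGM was worn at home through three 14-day periods (placebo, then SC test compound 30 mg twice daily or 60 mg once daily), with two injections daily for blinding. Read-outs were % CGM values <54 mg/dL (8 am–12 am or 12 am–8 am) or >250 mg/dL, normalised to 14 days. LS means were placebo-adjusted by mixed-effect model (treatment, sequence, period fixed; subject within sequence random).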

[5] = tested on: patients with postbariatric hypoglycemia (PBH); assay: Outpatient hypoglycemia captured by SMBG/eDiary; details: for Rate of Level 2 hypoglycemia, mean value (SD): SMBG <54 mg/dL; for Rate of Level 2 hypoglycemia, mean value (SD) / Rate of Level 1 hypoglycemia, mean value (SD): episodes normalized to 14 days, N = 17; for Rate of Level 1 hypoglycemia, mean value (SD): SMBG <70 mg/dL
Summary of the method: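 Outpatients logged each hypoglycaemic episode in an eDiary, using a glucometer (SMBG) over each 14-day period. Entries were symptoms, lowest SMBG, treatment, need for assistance, and postprandial or not. Levels were defined as Level 1 SMBG <70 mg/dL, Level 2 <54 mg/dL, and Level 3 needing another person's assistance. Rate was distinct episodes divided by days, normalised to 14 days. Placebo-adjusted LS means came from a mixed-effect model.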

[6] = avexitide 30 mg twice daily SC, MMTT
[7] = avexitide 30 mg twice daily, MMTT
[8] = avexitide 60 mg once daily SC, MMTT
[9] = avexitide 60 mg once daily, MMTT
[10] = plasma, end of each 14-day treatment period, SC

exendin (9-39) [Avexitide]
Fewer participants requiring rescue during MMTT compared with placebo ([1]; avexitide 30 mg twice daily): 50% | GLP-1, AUC(0–180), mean value (SD) [1, 6]: 330.8 (140.5) h×mg/dL | Glucagon, AUC(0–180), mean value (SD) [1, 6]: 466.7 (131.2) h × mg/dL | Glucose, AUC(0–180), mean value (SD) [1, 6]: 320.0 (89.5) h × mg/dL | GLP-1, fasting, mean value (SD) [1, 6]: 12.7 (3.4) pg/mL | GLP-1, peak, mean value (SD) [1, 6]: 413.3 (193.6) pg/mL | Glucagon, fasting, mean value (SD) [1, 6]: 156.3 (0) pg/mL | Glucagon, peak, mean value (SD) [1, 6]: 196.7 (49.8) pg/mL | Glucose, AUC(peak:nadir), mean value (SD) [1, 6]: 192.3 (91.9) h × mg/dL | Glucose, fasting, mean value (SD) [1, 6]: 87.5 (6.0) mg/dL | Glucose, peak, mean value (SD) [1, 6]: 218.2 (45.2) mg/dL | Insulin, fasting, mean value (SD) [1, 6]: 4.5 (2.7) μIU/mL | Glucose, nadir (primary endpoint), mean value (SD) ([1]; avexitide 30 mg twice daily SC): 57.1 (16.5) mg/dL | Insulin, peak (secondary endpoint), mean value (SD) [1, 6]: 349.5 (156.9) μIU/mL | AUC glucose concentrations higher than placebo [1, 7]: 12% | Increase of mean plasma glucose nadir compared with placebo [1, 7]: 21% | LS mean postprandial insulin peak lower than with placebo [1, 7]: 104.53 μIU/mL | Reduction of peak insulin compared with placebo [1, 7]: 23% | Participants requiring rescue during MMTT ([1]; avexitide 30 mg twice daily): 24% | Fewer participants requiring rescue during MMTT compared with placebo ([1]; avexitide 60 mg once daily): 75% | GLP-1, AUC(0–180), mean value (SD) [1, 8]: 351.1 (127.5) h×mg/dL | Glucagon, AUC(0–180), mean value (SD) [1, 8]: 484.1 (96.7) h × mg/dL | Glucose, AUC(0–180), mean value (SD) [1, 8]: 338.1 (80.7) h × mg/dL | GLP-1, fasting, mean value (SD) [1, 8]: 12.7 (4.6) pg/mL | GLP-1, peak, mean value (SD) [1, 8]: 397.1 (150.2) pg/mL | Glucagon, fasting, mean value (SD) [1, 8]: 156.8 (2.2) pg/mL | Glucagon, peak, mean value (SD) [1, 8]: 182.9 (35.9) pg/mL | Glucose, AUC(peak:nadir), mean value (SD) [1, 8]: 204.6 (86.3) h × mg/dL | Glucose, fasting, mean value (SD) [1, 8]: 84.6 (4.2) mg/dL | Glucose, peak, mean value (SD) [1, 8]: 224.5 (47.3) mg/dL | Insulin, fasting, mean value (SD) [1, 8]: 4.1 (2.6) μIU/mL | Glucose, nadir (primary endpoint), mean value (SD) ([1]; avexitide 60 mg once daily SC): 59.2 (16.1) mg/dL | Insulin, peak (secondary endpoint), mean value (SD) [1, 8]: 357.2 (190.9) μIU/mL | AUC glucose concentrations higher than placebo [1, 9]: 18% | Increase of mean plasma glucose nadir compared with placebo [1, 9]: 26% | LS mean postprandial insulin peak lower than with placebo [1, 9]: 96.29 μIU/mL | Reduction of peak insulin compared with placebo [1, 9]: 21% | Participants requiring rescue during MMTT ([1]; avexitide 60 mg once daily): 12% | Postprandial concentrations of GLP-1 and glucagon relative to placebo ([1]; both avexitide treatment regimens, MMTT): significantly higher | Influence on fasting insulin, GLP-1, or glucagon ([1]; both dosing regimens, MMTT): no influence | Serious adverse event (presyncope), reported as unrelated to study drug and self-limited ([2]; avexitide 60 mg once daily): 1 | Changes in vital signs, body weight, hematology or chemistry ([2]; both dosing regimens): No clinically significant changes | Patient withdrawals ([2]; both dosing regimens): no patient withdrawals | Treatment-related serious adverse events ([2]; both dosing regimens): no treatment-related serious adverse events | Tolerability ([2]; both dosing regimens, 28 days): well tolerated | Evidence of systemic plasma exposure ([3]; both dosing regimens): observed in all patients | Mean (AUC0-t) exposure, higher for 60 mg once daily than 30 mg twice daily [3, 10]: 40% | Peak (Cmax) exposure, higher for 60 mg once daily than 30 mg twice daily [3, 10]: 72% | No. events <54 mg/dL 8 AM-12 AM, mean value (SD) ([4]; avexitide 30 mg twice daily SC): 2.82 (3.00) | No. events <54 mg/dL 12 AM-8 AM, mean value (SD) ([4]; avexitide 30 mg twice daily SC): 2.34 (3.03) | % Time <54 mg/dL 8 AM-12 AM, mean value (SD) ([4]; avexitide 30 mg twice daily SC): 0.99 (1.12) % | % Time >250 mg/dL 24 hours, mean value (SD) ([4]; avexitide 30 mg twice daily SC): 0.99 (1.34) % | Reduction of mean percent time with glucose <54 mg/dL ([4]; avexitide 30 mg twice daily, blinded CGM): 50% | No. events <54 mg/dL 8 AM-12 AM, mean value (SD) ([4]; avexitide 60 mg once daily SC): 3.46 (2.48) | No. events <54 mg/dL 12 AM-8 AM, mean value (SD) ([4]; avexitide 60 mg once daily SC): 3.56 (4.18) | % Time <54 mg/dL 8 AM-12 AM, mean value (SD) ([4]; avexitide 60 mg once daily SC): 1.49 (1.70) % | % Time >250 mg/dL 24 hours, mean value (SD) ([4]; avexitide 60 mg once daily SC): 0.85 (0.98) % | Reduction of mean percent time with glucose <54 mg/dL ([4]; avexitide 60 mg once daily, blinded CGM): 24% | Percent time with glucose >250 mg/dL ([4]; blinded CGM, across treatment groups): less than 1% | Reduction of rate of SMBG <54 mg/dL (Level 2 hypoglycemia) compared with placebo ([5]; avexitide 30 mg twice daily): 40% | Reduction of rate of SMBG <70 mg/dL (Level 1 hypoglycemia) compared with placebo ([5]; avexitide 30 mg twice daily): 30% | Reduction of rate of severe hypoglycemia (Level 3) events ([5]; avexitide 30 mg twice daily): 23% | Rate of Level 2 hypoglycemia, mean value (SD) ([5]; avexitide 30 mg twice daily SC): 1.21 (1.65) | Rate of Level 1 hypoglycemia, mean value (SD) ([5]; avexitide 30 mg twice daily SC): 2.81 (2.13) | Reduction of rate of SMBG <54 mg/dL (Level 2 hypoglycemia) compared with placebo ([5]; avexitide 60 mg once daily): 60% | Reduction of rate of SMBG <70 mg/dL (Level 1 hypoglycemia) compared with placebo ([5]; avexitide 60 mg once daily): 61% | Reduction of rate of severe hypoglycemia (Level 3) events ([5]; avexitide 60 mg once daily): 56% | Rate of Level 2 hypoglycemia, mean value (SD) ([5]; avexitide 60 mg once daily SC): 0.81 (0.88) | Rate of Level 1 hypoglycemia, mean value (SD) ([5]; avexitide 60 mg once daily SC): 1.56 (1.27)
